# Columns and labels:
# [1] = Cytotoxicity against Huh7 replicon cells; format: cell-based; conditions: human, huh-7
# Hepatitis C virus = experiment: Antiviral activity against HCV in Huh7 cells at 2 uM by subgenomic replicon assay; format: functional, Hepacivirus hominis; conditions: Huh-7
# How it was run: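 Huh-7 replicon cells (luciferase reporter), grown to 85% confluency with >95% viability, seeded at 11 000 cells/well; compound added and incubated 48 h at 37 °C. Plates cooled 30 min to room temperature, luciferase reagent added, luminescence read after 3 min. Inhibition calculated with no-cell wells as low signal and compound-free cells as high signal; duplicate testing.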
SMILES,Activity [1],inhibition at 2 µM (Hepatitis C virus)
C=C1C(=O)O[C@@H]2[C@H]1CCC(COC(=O)C(C)CC)[C@]1(O)CCC(=O)[C@@]21C (some centres undefined),Not Active,25%
C=C1C(=O)O[C@@H]2[C@H]1CCC(COC(=O)CC(C)C)[C@]1(O)CCC(=O)[C@@]21C (some centres undefined),Not Active,63%
C=C1C(=O)O[C@@H]2[C@H]1CC[C@H](COC(=O)CC)[C@]1(O)CCC(=O)[C@@]21C [HISPITOLIDE A],Not Active,55%
C=C1C(=O)O[C@@H]2[C@H]1CC[C@H](COC(=O)CCC)[C@]1(O)CCC(=O)[C@@]21C [HISPITOLIDE B],Not Active,90%
C=C1C(=O)O[C@@H]2[C@H]1CC[C@H](COC(=O)/C(C)=C/C)[C@]1(O)CCC(=O)[C@@]21C [HISPITOLIDE C],Not Active,98%
C=C1C(=O)O[C@@H]2[C@H]1CC[C@H](COC(=O)C=C(C)C)[C@]1(O)CCC(=O)[C@@]21C [HISPITOLIDE D],Not Active,98%
C=C1C(=O)O[C@@H]2[C@H]1CC[C@H](COC(=O)/C(C)=C\C)[C@]1(O)CCC(=O)[C@@]21C [HISPITOLIDE E],Not Active,65%
